# Assay outcomes (PubChem)
# Diaph act CS: diaphorase activation or chemical reduction counter-screen; 190,000 compounds, 0.005% hits; activation factor at 20 µM; Diaphorase/resazurin coupled assay, resorufin fluorescence, 16 min; stronger effect = higher value; 1 = vehicle wells, 0 = NADH-free wells; AID 1229;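 active = diaphorase activity raised at least twofold by the compound at 20 µM; inactive = activation factor below 2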
#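 Measured by – red resorufin fluorescence at 544/590 nm excitation/emission · Test system – Clostridium kluyveri diaphorase, purified enzyme · Incubation – reaction time 16 min, room temperature · Buffer or medium – 50 mM HEPES pH 7.4 with 4.542 mM MgCl2, 0.005% Tween 20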
# WT yeast gro inh: growth inhibition of WT yeast, mitochondrial fusion screen. 190,000 compounds, 2.1% hits. AID 1362. inhibition, % at 10 µM. mitochondrial fusion phenotypic screen, WT strain; in the data active = inhibition above about 58%; tested in S. cerevisiae
# ROMK mod: human ROMK K+ channel modulation, primary screen. Tet-inducible ROMK, thallium flux fluorescence; actives lie on both sides. B-score at 10 µM. 130,000 compounds, 2% hits. AID 1918;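 active = signal ratio slope over the read window, or its plate-corrected B-score, at least 3 SD from the plate mean, either direction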;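 note: B-score of the F/F0 ratio slope over 7 to 12 s after thallium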
# Cl transport mod: modulates chloride dependent transport by human KCC2; KCC2 cells, thallium flux FluoZin-2 fluorescence; B-score of Tl+ flux slope (higher = more flux/activation; lower = inhibition) at 10 µM; 190,000 compounds, 2.2% hits;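 active = thallium flux slope and its plate-corrected score both differing from the plate sample mean at a set confidence after two filtering rounds, in either direction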;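 note: slope of fluorescence scaled to starting intensity during 10 to 20 s after thallium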
# Target sequence (Q9H2X9 whole entry, looked up): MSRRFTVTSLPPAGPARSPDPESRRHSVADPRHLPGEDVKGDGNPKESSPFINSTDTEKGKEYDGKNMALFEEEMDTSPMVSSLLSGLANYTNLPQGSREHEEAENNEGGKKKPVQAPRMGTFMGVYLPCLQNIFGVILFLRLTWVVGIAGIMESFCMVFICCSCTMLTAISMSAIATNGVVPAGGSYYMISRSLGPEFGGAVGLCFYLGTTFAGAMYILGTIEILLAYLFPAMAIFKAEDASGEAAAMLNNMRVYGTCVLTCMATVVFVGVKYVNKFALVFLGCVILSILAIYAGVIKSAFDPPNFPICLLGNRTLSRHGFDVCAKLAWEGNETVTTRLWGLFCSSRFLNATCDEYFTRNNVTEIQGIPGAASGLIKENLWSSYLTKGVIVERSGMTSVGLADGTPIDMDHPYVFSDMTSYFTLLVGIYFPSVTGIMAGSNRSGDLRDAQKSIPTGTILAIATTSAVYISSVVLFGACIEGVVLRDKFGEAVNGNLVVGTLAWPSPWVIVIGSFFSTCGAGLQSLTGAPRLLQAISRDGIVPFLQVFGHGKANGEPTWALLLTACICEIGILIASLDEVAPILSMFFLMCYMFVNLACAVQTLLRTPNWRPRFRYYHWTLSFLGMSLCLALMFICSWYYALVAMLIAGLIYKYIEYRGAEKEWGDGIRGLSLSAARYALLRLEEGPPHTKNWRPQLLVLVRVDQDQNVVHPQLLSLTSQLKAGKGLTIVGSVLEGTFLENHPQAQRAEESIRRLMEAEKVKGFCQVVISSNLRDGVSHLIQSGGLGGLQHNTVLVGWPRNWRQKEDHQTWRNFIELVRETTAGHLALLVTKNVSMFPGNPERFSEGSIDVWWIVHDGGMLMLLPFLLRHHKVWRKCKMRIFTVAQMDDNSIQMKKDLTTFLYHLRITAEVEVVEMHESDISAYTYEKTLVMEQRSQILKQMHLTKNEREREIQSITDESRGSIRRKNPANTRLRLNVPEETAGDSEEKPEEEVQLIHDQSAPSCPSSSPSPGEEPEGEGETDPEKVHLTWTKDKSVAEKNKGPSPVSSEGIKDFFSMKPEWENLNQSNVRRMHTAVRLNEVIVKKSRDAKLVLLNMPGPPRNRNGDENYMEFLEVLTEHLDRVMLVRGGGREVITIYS
# Diaph inh CS: diaphorase inhibition or chemical oxidation counter-screen | diaphorase resazurin-to-resorufin fluorescence, NADH, 16 min; bacterial (C. kluyveri) enzyme, not human | inhibition, % at 20 µM | 190,000 compounds, 0.69% hits;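 active = primary screen inhibition at 20 µM above a set limit, cut at about 50% in these data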;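 note: plate controls were DMSO with full reaction for no effect and wells lacking NADH for full effect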
#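 Test system: Clostridium kluyveri diaphorase enzyme / Quantity: diaphorase at 0.14 U/mL in enzyme working solution / Incubation: 16-min room-temperature incubation before reading / Benchmarks: NADH-free wells as positive control, DMSO-only neutral wells / Signal: resorufin fluorescence 544/590 nm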
# L major viab: inhibitors of Leishmania major promastigote growth. Leishmania major promastigotes, resazurin fluorescence viability. inhibition, % at 10 µM. 200,000 compounds, 9% hits. AID 1063; in the data active = inhibition above about 50%;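 note: promastigotes grown with compound for 44 hours at 28 °C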
# Numbers without * were called inactive; / = no result shown; ! = not active in a repeat. Most compounds without a hit are left out; they make up all but 12% or so of the library.
SMILES,Diaph act CS,WT yeast gro inh,ROMK mod,Cl transport mod,Diaph inh CS,L major viab
CC(C)c1ccccc1NC(=O)c1cnccn1,0.9,8,/,/,13,-4
COc1ccc(-n2c(Cc3cccn3C)nnc2SCC(=O)N2CCCc3ccccc32)cc1,0.8,13,/,0.015,16,63*
CC(=O)Oc1ccc(C(=O)Cc2ccc3ccccc3n2)c(O)c1C,0.9,7,/,0.45,8,-5
CC1CC(C)CN(C(=O)c2ccc(N3CC4CC(C3)c3cccc(=O)n3C4)c([N+](=O)[O-])c2)C1 (configuration not stated),0.8,-24,-0.41,-0.35,17,56*
CCn1c(Cc2ccccc2)nnc1SCc1cccc(C(=O)O)c1,0.9,3,0.62,/,13,61*
O=C(COc1nncc2ccccc12)Nc1ccc(F)c(F)c1,1,4,0.27,-0.4,3,-9
CSc1nnc(-c2ccco2)c(-c2ccco2)n1,0.4,-4,-0.18,/,61*,-4
COC(=O)c1sc2ccccc2c1NC(=O)c1ccc(S(=O)(=O)N2CC(C)CC(C)C2)cc1 (configuration not stated),0.8,-1,-0.32,0.33,20,-2
O=[N+]([O-])c1ccc(OCC(O)CN2CCN(c3ccccc3F)CC2)cc1 (configuration not stated),0.9,-14,/,-0.42,13,-1
O=C(OCc1nc2ccccc2[n+]([O-])c1C(=O)c1ccccc1)c1cccs1,0.8,2,0.3,0.48,18,86*
O=C1CSC(=Nc2ccccc2[N+](=O)[O-])N1,1,-20,0.34,0.68,-2,3
CC(=O)c1ccc(NC(=O)CC2Nc3cccc4cccc(c34)NC2=O)cc1 (configuration not stated),0.2,10,0.3,-1.3,84*,27
CN(C)S(=O)(=O)c1cccc(-c2nn(-c3ccccc3)cc2/C=C(/C#N)C(=O)NCc2ccco2)c1,0.9,6,/,0.95,13,3
OCc1ccccc1OCCOc1ccc(Cl)c2cccnc12,0.9,3,-0.78,-2.2,13,10
CCc1ccc(NC(=S)NC2CC3CCCC(C2)N3Cc2ccccc2)cc1 (configuration not stated),1,43,-1.6,1.7,1,95*
O=C(c1ccc(Cl)cc1)C1CCCN(Cc2cccn2-c2ccccn2)C1 (configuration not stated),0.9,8,/,-0.41,8,34
CN(C)CCN(Cc1ccco1)C(=O)c1cc2c(Cl)nc3ccccc3c2s1,1.2,12,/,-0.56,-15,91*
c1cncc(-c2noc(CC3CCCCC3)n2)c1,1,-1,-0.28,0.026,0,-5
CCN(CC)c1nc(N(CC)CC)[nH]c(=O)n1,/,/,0.039,0.93,/,9
CCOc1ccc(NC(=O)N[C@@H](Cc2ccccc2)C(=O)O)cc1,/,/,/,0.35,/,/
CCCCNCc1cc(Br)c(OCc2cccs2)c(OC)c1,1,1,/,-1.1,-1,101*
Cc1ccc2c(c1)/C(=N/N1C(=O)c3ccccc3C1=O)C(=O)N2,0.8,-4,/,0.14,24,0
Cc1ccc2ccc(C(Nc3cccc(C(F)(F)F)c3)c3cccnc3)c(O)c2n1 (configuration not stated),0.8,-9,0.61,0.55,19,100*
O=C(N/N=C/c1ccncc1)c1ccc(NS(=O)(=O)c2cccs2)cc1,1.1,-6,0.0072,0.62,-12,-4
Cc1cc(C)n(/N=C/c2cccs2)c(=O)c1C#N,0.9,-6,-0.81,-1.8,9,-6
SMILES,Diaph act CS,WT yeast gro inh,ROMK mod,Cl transport mod,Diaph inh CS,L major viab
CCOC(=O)c1ccc(NC(=O)CN2C(=O)NC3(CCCCCC3)C2=O)cc1,0.9,7,0.23,0.52,14,91*
CCOC(=O)c1cnc(-n2nc(C)cc2C)nc1NCCO,0.9,16,/,/,13,-2
O=c1[nH]c(/C=C/c2ccccc2OC(F)F)nc2c1cnn2-c1ccccc1,1,-10,0.23,0.36,4,62*
O=C(NC12CC3CC(CC(C3)C1)C2)c1ccccc1O,0.9,11,/,0.11,8,50*
CCCCN(C(=O)/C=C/c1ccco1)c1c(N)n(Cc2ccccc2)c(=O)[nH]c1=O,0.9,-15,0.59,-0.031,14,4
NC(=O)c1ccccc1NC(=S)NC(=O)CCc1ccccc1,0.8,9,2.6,-0.62,19,-6
COC(=O)CSc1nnc(NC(=O)/C=C\c2ccc3c(c2)OCO3)s1,1.1,-14,-0.081,0.089,-7,100*
Cc1cccc(C)c1OCC(O)Cn1c2ccccc2c2ccccc21 (configuration not stated),0.7,83*,0.49,1.1,31,18
CN1C(=O)/C(=C/c2ccccc2OCc2cccc(F)c2)N(C)C1=S,0.9,15,-0.86,0.56,7,80*
CCN(CC)S(=O)(=O)c1cccc(C(=O)Nc2sc3c(c2C(N)=O)CCCC3)c1,0.9,73*,/,0.22,12,2
CCCc1cc(=O)[nH]c(SCC)n1,1,18,0.43,0.52,0,-8
COc1ccccc1CC(=O)Nc1cc2oc3ccccc3c2cc1OC,0.8,20,/,0.97,17,10
Cc1ccc2c(CN3CCN(C(=O)c4ccco4)CC3)cc(=O)oc2c1C,0.9,-3,1.1,-0.3,7,6
Cc1ccc(C(=O)N2CCC(C)CC2)cc1C,0.9,-3,/,/,5,-4
Fc1cccc(NC(=S)N2CCn3cccc3C2c2cccnc2)c1 (configuration not stated),0.9,5,0.42,0,12,92*
O=C(O)CC/C(=N/Nc1ncc(C(F)(F)F)cc1Cl)C(=O)O,0.5,-2,-0.013,-0.28,53*,-2
Nc1c(C(=O)Nc2ccccc2)sc2nc3c(c(-c4ccco4)c12)CCC3,0.3,-31,/,0.22,69*,-5
Cc1c(Cl)cccc1NC(=S)N/N=C/c1ccccc1Cl,/,/,0.65,1.1,/,/
C=CCNC(=O)C1CCN(c2ccc(S(=O)(=O)N3CCOCC3)cc2[N+](=O)[O-])CC1,0.9,2,-0.13,0.66,6,1
CC(C)(C)n1nnnc1C(c1cccnc1)N(Cc1ccccc1)Cc1ccco1 (configuration not stated),0.8,-7,/,-1.2,23,85*
COc1ccc(C2=C(CN(C)C)C(c3ccccc3)c3ccccc3O2)cc1 (configuration not stated),0.9,43,0.16,-0.51,8,100*!
